Granule exo inh: LAMP-1 surface exposure blockers, TALL-104 cells – cell-based, flow cytometry, MLPCN library, primary screen | inhibition, % at 10 µM | TALL-104 LAMP-1 surface exposure; cells stimulated with thapsigargin and PMA | AID 651702, 2012 | 0.66% of 360,000 active;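 active = inhibition above about 55%, limit read from the data; inconclusive = no clear call, values can overlap the other calls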
EBI2 antag: EBI2 receptor antagonists, beta-arrestin recruitment, primary screen, cell-based, luminescence, 7a,25-OHC stimulation, uHTS; 7a,25-OHC stimulated; inhibition, % at 5 µM; 0.81% of 360,000 active; AID 651636, 2012; in the data active = inhibition above about 38%;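 note: enzyme fragment complementation signal reports receptor beta-arrestin coupling in cells; 0% = agonist plus DMSO wells and 100% = wells without agonist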
Target sequence (P32249 whole entry, looked up, the tested form may be a part): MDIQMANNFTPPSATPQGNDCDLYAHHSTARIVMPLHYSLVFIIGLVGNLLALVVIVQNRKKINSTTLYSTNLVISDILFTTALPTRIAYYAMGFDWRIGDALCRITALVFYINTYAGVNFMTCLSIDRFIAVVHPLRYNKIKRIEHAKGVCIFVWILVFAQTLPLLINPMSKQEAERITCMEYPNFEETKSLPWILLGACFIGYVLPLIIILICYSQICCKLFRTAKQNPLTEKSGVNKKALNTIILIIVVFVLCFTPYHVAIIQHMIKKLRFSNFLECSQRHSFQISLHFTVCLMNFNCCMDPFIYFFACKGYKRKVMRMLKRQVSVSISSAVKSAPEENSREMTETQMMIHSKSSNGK
Myeloid diff MLP: induction of myeloid progenitor differentiation, primary screen, cell-based, flow cytometry, MLPCN library. ER-HoxA9 myeloid progenitors, lysozyme-GFP differentiation. 1% of 360,000 active. calls only at 10 µM;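 active = normalized GFP-positive differentiation at or above the plate's own cutoff, the solvent-only control mean plus 3 SD; inconclusive = no clear call, values can overlap the other calls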;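 note: cells exposed to compound for four days before flow analysis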
MC4R barr agon: MC4R agonists recruiting beta-arrestin, primary screen, cell-based, luminescence, agonist arm of biased-ligand search | 0.98% of 360,000 active | activation, % at 8.9 µM | U2OS MC4R beta-arrestin complementation; percent of melanotan II response, DMSO zero;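 active = activation above a per-plate cutoff, the mean activation of sample wells on that plate plus 3 SD, cut at about 8% in these data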
MC4R antagonist: MC4R antagonists of cAMP signaling, primary screen, cell-based, TR-FRET, antagonist arm of biased-ligand search; 0.48% of 360,000 active; inhibition, % at 6.5 µM; Melanocortin receptor 4 (Homo sapiens), P32245; MC4R-expressing cells, MTII-stimulated cAMP, LANCE TR-FRET;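 active = inhibition above its plate's cutoff, the mean of tested wells on that plate plus 3 SD, cut at about 29% in these data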;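 note: 0% = Melanotan II alone and 100% = Melanotan II plus saturating MCL0020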
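Assay system: U2OS-MC4R stable cell line; Also added: Melanotan II; Technique: Eu-cAMP/anti-cAMP TR-FRET, emission 671 nm; Times: 30-min compound, 1-h challenge, 1-h detection, room temperature.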
* hit, by the source's call. Only some compounds are listed: those with a hit (about 3.7% of all), similar ones and a draw of the others.

`CCc1ccc2nc(N(CCN(C)C)C(=O)/C=C/c3cccs3)sc2c1` gave Granule exo inh 67.2*, EBI2 antag 7.5, Myeloid diff MLP inconclusive, MC4R barr agon 0.2 and MC4R antagonist 6.9.
`O=C1c2cccc3c(N4CCCCC4)ccc(c23)C(=O)N1c1ccc(O)cc1` gave Granule exo inh 16.4, EBI2 antag 9.0, Myeloid diff MLP active, MC4R barr agon 0.8 and MC4R antagonist 23.0.
`Brc1ccc(-c2noc(COc3ccc4c(c3)CCC4)n2)o1` gave Granule exo inh -2.1, EBI2 antag -3.8, Myeloid diff MLP inactive, MC4R barr agon 0.9 and MC4R antagonist 4.5.
For CC(=NNc1nc2ccccc2s1)c1ncccn1 the results were Granule exo inh 102.3*, EBI2 antag 56.7*, Myeloid diff MLP inconclusive, MC4R barr agon -2.8 and MC4R antagonist 2.9.
Screening CCCCN(C(=O)COc1ccc(C)cc1OC)c1c(N)n(CCC)c(=O)[nH]c1=O returned Granule exo inh -2.2, EBI2 antag -2.4, Myeloid diff MLP inactive, MC4R barr agon -2.3 and MC4R antagonist 13.6.
`Cc1[nH]c2c(Cl)cccc2c(=O)c1CN1CCCC1` gave Granule exo inh -0.2, EBI2 antag 2.1, Myeloid diff MLP inactive, MC4R barr agon -1.1 and MC4R antagonist 2.1.
CCCN1C(=O)/C(=C/c2ccc(N3CCCC3)c(C)c2)NC1=S was read as Granule exo inh -1.0, EBI2 antag 34.7, Myeloid diff MLP active, MC4R barr agon 0.4 and MC4R antagonist 14.1.
`Oc1ccc(Cl)cc1C=Nc1ccccc1Br` gave Granule exo inh 3.7, EBI2 antag -18.4, Myeloid diff MLP inactive, MC4R barr agon -1.0 and MC4R antagonist 0.8.
Cc1cccc(-n2ncc3c(N4CC(C)CC(C)C4)ncnc32)c1 (stereo not drawn) was read as Granule exo inh -2.7, EBI2 antag 3.5, Myeloid diff MLP inactive, MC4R barr agon 8.4* and MC4R antagonist -2.5.
`CCOC(=O)[C@]12CCC=C1N(Cc1cccc3ccccc13)C(=O)[C@H](CC(=O)N1CCN(C(=O)c3ccco3)CC1)C2` gave Granule exo inh -3.8, EBI2 antag 8.3 and Myeloid diff MLP inactive.
For O=C(COC(=O)c1cc(S(=O)(=O)N2CCOCC2)ccc1F)c1ccc[nH]1 the results were Granule exo inh -0.9, EBI2 antag -14.9, Myeloid diff MLP inactive, MC4R barr agon -6.2 and MC4R antagonist -37.3.
Screening O=C1C(Nc2ccc(O)cc2)=C/C(=N/S(=O)(=O)c2cccs2)c2ccccc21 returned Granule exo inh 57.3*, EBI2 antag 20.5, Myeloid diff MLP inconclusive, MC4R barr agon -2.4 and MC4R antagonist -23.3.
Cc1ccc(CONS(=O)(=O)c2cc(C)ccc2C)cc1 was read as Granule exo inh -1.8, EBI2 antag -19.4, Myeloid diff MLP inactive, MC4R barr agon 8.2* and MC4R antagonist -2.6.
Screening CC1Cc2ccccc2N1C(=S)Nc1ccc(S(N)(=O)=O)cc1 (stereo not drawn) returned Granule exo inh 3.7, EBI2 antag 4.0, Myeloid diff MLP active, MC4R barr agon -1.7 and MC4R antagonist -0.9.
`CCc1ccc(C(=O)C(C)OC(=O)Cn2[nH]c(=O)c3ccccc3c2=O)cc1` (stereo not drawn) gave Granule exo inh 2.2, EBI2 antag 6.7, Myeloid diff MLP inactive, MC4R barr agon 0.2 and MC4R antagonist 2.9.
Screening COc1ccc(N2CCN(S(=O)(=O)c3ccc(Cl)c(C(F)(F)F)c3)CC2)cc1 returned Granule exo inh -0.5, EBI2 antag -2.8, Myeloid diff MLP inactive, MC4R barr agon 8.5* and MC4R antagonist 5.9.
Screening Cc1nn(Cc2cccc(C(=O)NN)c2)c(C)c1Cl returned Granule exo inh -3.7, EBI2 antag -10.0, Myeloid diff MLP active, MC4R barr agon 0.7 and MC4R antagonist -1.4.
CCCc1c(C(=O)NNc2ccc(C)cc2)cnn1-c1ccccc1 was read as Granule exo inh -1.8, EBI2 antag 12.1, Myeloid diff MLP inactive, MC4R barr agon -2.0 and MC4R antagonist -0.8.
